Data reported in paper PMC3404467 (Journal of Medicinal Chemistry, 2012).
One block for each compound: values may come before it.

What was measured:
hNPFF1R [1] = biological target: T1, hNPFF1R (Homo sapiens, UniProt Q9GZQ6); assay: IP accumulation assay, wt hNPFF1R in COS-7 cells with chimeric G-protein; format: cell-based; conditions: for functional behaviour at NPFF1R: IP accumulation assays; for functional behaviour at NPFF1R / IP accumulation at NPFF1R: wt NPFF1R; for x-fold: wt hNPFF1R, EC50(compound)/EC50(endogenous ligand NPVF at wt); for IP accumulation at NPFF1R: at 10 μM
T1 sequence (Q9GZQ6 whole entry): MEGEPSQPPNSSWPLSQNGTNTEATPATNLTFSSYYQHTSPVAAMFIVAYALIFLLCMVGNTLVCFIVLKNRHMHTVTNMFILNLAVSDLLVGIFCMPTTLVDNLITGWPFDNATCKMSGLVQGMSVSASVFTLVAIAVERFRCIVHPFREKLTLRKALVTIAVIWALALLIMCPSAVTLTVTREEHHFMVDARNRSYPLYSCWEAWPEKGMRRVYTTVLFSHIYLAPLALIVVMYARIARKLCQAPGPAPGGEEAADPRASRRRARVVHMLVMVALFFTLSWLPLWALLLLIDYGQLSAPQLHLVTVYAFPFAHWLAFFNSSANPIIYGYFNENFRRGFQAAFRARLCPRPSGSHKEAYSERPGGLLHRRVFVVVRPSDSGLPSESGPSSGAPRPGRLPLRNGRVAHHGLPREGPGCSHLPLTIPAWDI

COS-7 cells = assay: Resazurin-based cell viability assay; design: species or system African Green Monkey; conditions: 2 h incubation, at high compound concentrations
Procedure, shortened: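 COS-7 cells seeded 30,000/well, grown to subconfluency, exposed 2 h to varying concentrations in DMEM (4.5 g/L glucose, L-glutamine, 10% heat-inactivated FCS). Controls were 70% EtOH for 10 min and FCS medium. Cells were washed twice in serum-free medium, then given 10% resazurin in serum-free medium for 2 h at 37°C. Resorufin fluorescence was read at ex 550/em 595 nm. Two independent experiments, triplicates; IC50 derived.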

human NPFF2 receptor = human NPFF2 receptor (Homo sapiens, UniProt Q9Y5X5); assay: IP accumulation assay, wt hNPFF2R in COS-7 cells with chimeric G-protein; format: cell-based; conditions: for functional behaviour at NPFF2R: IP accumulation assays, wt NPFF2R; for x-fold: wt hNPFF2R, EC50(compound)/EC50(NPFF at wt)
human NPFF2 receptor, sequence (Q9Y5X5 whole entry): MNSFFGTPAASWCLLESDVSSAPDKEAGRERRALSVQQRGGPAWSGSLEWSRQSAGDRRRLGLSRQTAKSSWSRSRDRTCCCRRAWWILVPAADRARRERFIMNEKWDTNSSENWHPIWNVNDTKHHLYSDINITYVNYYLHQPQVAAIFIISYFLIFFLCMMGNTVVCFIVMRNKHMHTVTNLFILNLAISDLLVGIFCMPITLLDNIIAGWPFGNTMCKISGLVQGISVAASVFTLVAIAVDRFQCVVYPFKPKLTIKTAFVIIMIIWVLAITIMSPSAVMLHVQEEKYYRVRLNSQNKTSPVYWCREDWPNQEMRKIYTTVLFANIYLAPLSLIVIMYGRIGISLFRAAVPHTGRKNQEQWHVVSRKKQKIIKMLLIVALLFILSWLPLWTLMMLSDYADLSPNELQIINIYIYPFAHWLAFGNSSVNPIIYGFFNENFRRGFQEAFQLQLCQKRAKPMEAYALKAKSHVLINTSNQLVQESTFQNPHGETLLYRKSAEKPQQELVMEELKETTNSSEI

Y^7.35A_hNPFF2R = Y^7.35A_hNPFF2R (Homo sapiens, UniProt Q9Y5X5, Y417A); assay: IP accumulation assay, Y^7.35A mutant of hNPFF2R; format: cell-based; conditions: Y^7.35A hNPFF2R; ratio to EC50 of NPFF at wt
Y^7.35A_hNPFF2R, sequence (Q9Y5X5 whole entry Y417A): as the sequence (Q9Y5X5 whole entry) above, with Y417A counted along it

hNPFF1R [2] = biological target: T1, hNPFF1R; assay: Antagonism: NPVF concentration-response curves; format: cell-based; conditions: against NPVF
D^6.59A_hNPFF2R = D^6.59A_hNPFF2R (Homo sapiens, UniProt Q9Y5X5, D400A); assay: IP accumulation assay, D^6.59A mutant of hNPFF2R; format: cell-based; conditions: D^6.59A hNPFF2R; ratio to EC50 of NPFF at wt
D^6.59A_hNPFF2R, sequence (Q9Y5X5 whole entry D400A): as the sequence (Q9Y5X5 whole entry) above, with D400A counted along it

[3] = rats, spinal nerve ligation; cited from earlier work
Y^5.38A hNPFF2 receptor = Y^5.38A hNPFF2 receptor (Homo sapiens, UniProt Q9Y5X5, Y321A); assay: IP accumulation assay, Y^5.38A mutant of hNPFF2R; format: cell-based; conditions: Y^5.38A hNPFF2R; ratio to EC50 of NPFF at wt
Y^5.38A hNPFF2 receptor, sequence (Q9Y5X5 whole entry Y321A): as the sequence (Q9Y5X5 whole entry) above, with Y321A counted along it

Y^7.33A_hNPFF2R = Y^7.33A_hNPFF2R (Homo sapiens, UniProt Q9Y5X5, Y415A); assay: IP accumulation assay, Y^7.33A mutant of hNPFF2R; format: cell-based; conditions: Y^7.33A hNPFF2R; ratio to EC50 of NPFF at wt
Y^7.33A_hNPFF2R, sequence (Q9Y5X5 whole entry Y415A): as the sequence (Q9Y5X5 whole entry) above, with Y415A counted along it

hNPFF1R [4] = biological target: T1, hNPFF1R; conditions: CHO-hNPFF1R cells, up to 10 μM; cited from earlier work
hNPFF2R = conditions: cited from earlier work

Structure (SMILES): N=C(N)N/N=C/c1ccc(Br)c(Br)c1 [AC-093]
functional behaviour at NPFF1R (hNPFF1R [1]): partial agonists
x-fold (hNPFF1R [1]): 310 fold
cytotoxicity (relative cell viability) (COS-7 cells): cytotoxic effect
functional behaviour at NPFF2R (human NPFF2 receptor): full agonists
x-fold (human NPFF2 receptor): 1291 fold

Structure (SMILES): N=C(N)N/N=C/c1ccc(Cl)c(C(F)(F)F)c1 [AC-099]
functional behaviour at NPFF1R (hNPFF1R [1]): partial agonists
functional behaviour at NPFF2R (human NPFF2 receptor): full agonists

Structure (SMILES): N=C(N)NCCC[C@H](NC(=O)C12CC3CC(CC(C3)C1)C2)C(=O)N[C@@H](Cc1ccccc1)C(N)=O [RF9, 1-Adamantanecarbonyl-RF-NH2, reference compound]
x-fold (Y^7.35A_hNPFF2R): 277 fold
functional behaviour at NPFF1R (hNPFF1R [1]): agonistic activity
x-fold (hNPFF1R [1]): 41 fold
activity in cAMP accumulation assay (hNPFF1R [4]): inactive
functional behaviour at NPFF2R (human NPFF2 receptor): agonistic activity
x-fold (human NPFF2 receptor): 222 fold
effect on stimulation of [^35S]GTPγS binding (hNPFF2R; hNPFF2R membranes, up to 100 μM): no effect
right-shift of concentration-effect curves of NPFF (hNPFF2R; in the presence of high concentrations of RF9): ~ 160 fold

More lines, main results first:

x-fold (Y^7.35A_hNPFF2R): 66 fold
functional behaviour at NPFF1R (hNPFF1R [1]): competitive antagonist
IP accumulation at NPFF1R (hNPFF1R [1]): no IP accumulation
Schild plot slope (hNPFF1R [2]): 0.89 ± 0.05
functional behaviour at NPFF2R (human NPFF2 receptor): partial agonist
x-fold (human NPFF2 receptor): 137 fold
Structure (SMILES): NC(N)=NCCC[C@@H](NC(=O)C(c1ccccc1)c1ccccc1)C(=O)NCc1ccc(O)cc1 [BIBP3226, (R)-N(2)-(diphenylacetyl)-N-[(4-hydroxyphenyl)-methyl]-argininamide, reference compound]

x-fold (Y^7.35A_hNPFF2R): 738 fold
functional behaviour at NPFF1R (hNPFF1R [1]): full agonist
x-fold (hNPFF1R [1]): 3308 fold
EC50 (human NPFF2 receptor): 1160 ± 638 nM
functional behaviour at NPFF2R (human NPFF2 receptor): full agonists
x-fold (human NPFF2 receptor): 977 fold
Structure (SMILES): N=C(N)N/N=C/c1ccc(-c2ccc(Br)cc2C(F)(F)F)o1 [AC-216]
cytotoxicity (relative cell viability) (COS-7 cells): cytotoxic effect

x-fold (Y^7.35A_hNPFF2R): 177 fold
functional behaviour at NPFF1R (hNPFF1R [1]): competitive antagonism
IP accumulation at NPFF1R (hNPFF1R [1]): no IP accumulation
Schild plot slope (hNPFF1R [2]): 1.04 ± 0.19
x-fold (D^6.59A_hNPFF2R): 5211 fold
functional behaviour at NPFF2R (human NPFF2 receptor): full agonists
x-fold (human NPFF2 receptor): 175 fold
x-fold (Y^5.38A hNPFF2 receptor): 1440 fold
x-fold (Y^7.33A_hNPFF2R): 4901 fold
Structure (SMILES): N=C(N)N/N=C/C12CC3CC(CC(C3)C1)C2 [AC-970]
cytotoxicity (relative cell viability) (COS-7 cells): cytotoxic effect
antinociceptive effect on mechanical allodynia [3]: reversing established mechanical allodynia
